Calls of active or inactive are those of the source. The calls are words filed in the database; no cut-off is given here.
Columns and labels:
[1] = tested on: NCI-H1299; test: Induction of apoptosis in human H1299 cells assessed as reduction in Bcl-2 level at 0.25 to 1 uM after 24 hrs by Western blot analysis; assay type: functional, cell-based
How it was run: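 A549 or H1299 cells exposed to the indicated concentrations for 24 h. Protein extracts then immunoblotted for apoptosis-pathway proteins (Bcl2, Bim, cleaved caspase 3).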

[2] = target: Cyclin-dependent kinase 14/Cyclin-Y (Homo sapiens) (UniProt O94921+Q8ND76); test: Inhibition of human CDK14/cyclinY at 1 uM by radiometric method relative to control; assay type: protein-complex assay
How it was run: (§1)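 Percent inhibition of kinase activity at a single compound concentration, measured by the outsourced Eurofins KinaseProfiler panel. Values are the mean of two independent experiments.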

[3] = target: cGMP-dependent protein kinase 2 (Homo sapiens) (UniProt Q13237); test: Inhibition of recombinant full-length human PRKG2 at 1 uM using KKLRRTLSFAEPG as substrate measured after 40 mins in presence of [gamma33P]ATP by scintillation counting method relative to control
cGMP-dependent protein kinase 2 (Homo sapiens), sequence (Q13237 whole entry): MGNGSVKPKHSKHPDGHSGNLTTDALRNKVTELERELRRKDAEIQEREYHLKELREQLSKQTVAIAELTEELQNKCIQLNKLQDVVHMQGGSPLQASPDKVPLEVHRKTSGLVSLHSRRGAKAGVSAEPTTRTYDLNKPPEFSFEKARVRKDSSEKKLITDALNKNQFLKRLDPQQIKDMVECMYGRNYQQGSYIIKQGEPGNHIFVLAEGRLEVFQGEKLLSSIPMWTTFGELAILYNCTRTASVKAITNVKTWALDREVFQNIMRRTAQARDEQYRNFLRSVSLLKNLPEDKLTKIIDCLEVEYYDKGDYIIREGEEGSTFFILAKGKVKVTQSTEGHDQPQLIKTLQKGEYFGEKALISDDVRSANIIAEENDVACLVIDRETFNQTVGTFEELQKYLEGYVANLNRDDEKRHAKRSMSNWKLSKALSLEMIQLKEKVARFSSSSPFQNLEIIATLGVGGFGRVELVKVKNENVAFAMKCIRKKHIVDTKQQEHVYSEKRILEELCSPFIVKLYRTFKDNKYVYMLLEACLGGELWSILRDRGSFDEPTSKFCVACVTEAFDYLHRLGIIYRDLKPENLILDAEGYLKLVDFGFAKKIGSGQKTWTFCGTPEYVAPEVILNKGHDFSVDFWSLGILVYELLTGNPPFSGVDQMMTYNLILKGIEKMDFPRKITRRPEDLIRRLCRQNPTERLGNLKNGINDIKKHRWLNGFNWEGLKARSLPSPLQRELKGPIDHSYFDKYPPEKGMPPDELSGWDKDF

[4] = tested on: NCI-H1299; test: Induction of cell cycle arrest in human H1299 cells assessed as increase in accumulation of cells at G2/M phase at 1 uM after 24 hrs by propidium iodide/RNase staining based flow cytometric analysis (reference value: 19%); assay type: functional
How it was run: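 A549 and H1299 plated at 5×10^5 cells/mL in 6-well plates, treated after adherence for 24 h. Washed with PBS, fixed overnight in ice-cold 75% ethanol, stained with propidium iodide plus RNase A for 30 min at 37 °C, analysed by flow cytometry for phase distribution. Means ± SD, three independent experiments.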

[5] = target: Tyrosine-protein kinase SYK (Homo sapiens) (UniProt P43405); test: Inhibition of recombinant full-length human Syk at 1 uM using poly(Glu, Tyr) 4:1 as substrate measured after 40 mins in presence of [gamma33P]ATP by scintillation counting method relative to control
[6] = target: Cyclin-dependent kinase-like 3 (Homo sapiens) (UniProt Q8IVW4); test: Inhibition of human full length recombinant human CDKL3 at 1 uM using RRRFRPASPLRGP as substrate measured after 120 mins in presence of [gamma33P]ATP by scintillation counting method relative to control
[7] = target: Serine/threonine-protein kinase SIK1 (Homo sapiens) (UniProt P57059); test: Inhibition of human SIK (1 to 281 residues) at 1 uM using AMARAASAAALARRR as substrate measured after 40 mins in presence of [gamma33P]ATP by scintillation counting method relative to control; how it was run: as §1
Serine/threonine-protein kinase SIK1 (Homo sapiens), sequence (P57059 whole entry, the tested form may be a part): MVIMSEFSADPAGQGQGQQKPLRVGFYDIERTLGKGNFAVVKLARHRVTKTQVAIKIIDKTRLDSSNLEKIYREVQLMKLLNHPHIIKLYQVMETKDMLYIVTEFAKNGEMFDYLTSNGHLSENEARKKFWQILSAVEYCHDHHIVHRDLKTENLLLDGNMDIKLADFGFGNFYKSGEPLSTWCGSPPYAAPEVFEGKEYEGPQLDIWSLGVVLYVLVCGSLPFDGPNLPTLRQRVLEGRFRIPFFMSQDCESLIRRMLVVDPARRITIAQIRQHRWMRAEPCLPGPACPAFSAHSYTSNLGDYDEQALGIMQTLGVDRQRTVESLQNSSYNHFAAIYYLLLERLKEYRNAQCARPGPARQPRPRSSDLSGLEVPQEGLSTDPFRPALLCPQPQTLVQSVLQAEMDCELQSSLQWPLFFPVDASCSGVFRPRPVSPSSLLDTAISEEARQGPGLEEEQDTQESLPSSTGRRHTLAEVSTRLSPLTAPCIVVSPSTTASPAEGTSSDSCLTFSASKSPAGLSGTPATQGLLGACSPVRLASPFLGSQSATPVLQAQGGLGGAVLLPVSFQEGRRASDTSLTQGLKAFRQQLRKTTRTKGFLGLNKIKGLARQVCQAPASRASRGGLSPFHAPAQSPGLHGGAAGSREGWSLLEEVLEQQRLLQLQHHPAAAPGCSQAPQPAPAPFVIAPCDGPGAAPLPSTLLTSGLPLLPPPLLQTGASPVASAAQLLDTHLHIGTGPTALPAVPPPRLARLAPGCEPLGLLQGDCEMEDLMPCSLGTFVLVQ

[8] = target: Homeodomain-interacting protein kinase 3 (Homo sapiens) (UniProt Q9H422); test: Inhibition of recombinant human HIPK3 (161 to 562 residues) at 1 uM using myelin basic protein as substrate measured after 40 mins in presence of [gamma33P]ATP by scintillation counting method relative to control
[9] = target: Casein kinase II subunit alpha' (Homo sapiens) (UniProt P19784); test: Inhibition of full length recombinant human CK2alpha2 at 1 uM using RRRDDDSDDD as substrate measured after 40 mins in presence of [gamma33P]ATP by scintillation counting method relative to control
Casein kinase II subunit alpha' (Homo sapiens), sequence (P19784 whole entry, looked up): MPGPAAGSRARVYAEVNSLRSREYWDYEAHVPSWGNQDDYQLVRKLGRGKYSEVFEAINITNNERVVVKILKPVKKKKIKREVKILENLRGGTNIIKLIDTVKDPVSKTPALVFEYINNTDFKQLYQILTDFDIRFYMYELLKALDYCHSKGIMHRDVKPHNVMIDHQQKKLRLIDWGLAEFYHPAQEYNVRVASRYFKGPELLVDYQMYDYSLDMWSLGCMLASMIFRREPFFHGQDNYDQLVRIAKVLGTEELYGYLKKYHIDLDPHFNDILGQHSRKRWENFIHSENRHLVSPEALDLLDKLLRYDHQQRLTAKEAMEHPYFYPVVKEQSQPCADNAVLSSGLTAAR

[10] = tested on: MCF7; test: Antiproliferative activity against human MCF7 cells assessed as inhibition of cell viability at 500 nM after 72 hrs by CCK-8 assay relative to control; assay type: functional; details: MCF7, 72 h
How it was run: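 Single-concentration viability screen using CCK-8. Cells were seeded at 3000/well and treated for 72 h. A450 read after 1-4 h with reagent. Percent inhibition calculated against untreated control and blank wells as (Ac−As)/(Ac−Ab)×100%.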

[11] = target: Ephrin type-B receptor 1 (Homo sapiens) (UniProt P54762); test: Inhibition of recombinant human EphB1 (564 to end residues) at 1 uM using KVEKIGEGTYGVVYK as substrate measured after 40 mins in presence of [gamma33P]ATP by scintillation counting method relative to control
[12] = tested on: A549; test: Inhibition of tumorsphere formation in human A549 cells assessed as reduction in side population ratio at 0.25 to 1 uM by PI/Hoechst 33342 staining based flow cytometry; assay type: functional, cell-based
[13] = target: Mitogen-activated protein kinase 10 (Homo sapiens) (UniProt P53779); test: Inhibition of recombinant full-length human JNK3 at 1 uM using peptide as substrate measured after 40 mins in presence of [gamma33P]ATP by scintillation counting method relative to control
Mitogen-activated protein kinase 10 (Homo sapiens), sequence (P53779 whole entry): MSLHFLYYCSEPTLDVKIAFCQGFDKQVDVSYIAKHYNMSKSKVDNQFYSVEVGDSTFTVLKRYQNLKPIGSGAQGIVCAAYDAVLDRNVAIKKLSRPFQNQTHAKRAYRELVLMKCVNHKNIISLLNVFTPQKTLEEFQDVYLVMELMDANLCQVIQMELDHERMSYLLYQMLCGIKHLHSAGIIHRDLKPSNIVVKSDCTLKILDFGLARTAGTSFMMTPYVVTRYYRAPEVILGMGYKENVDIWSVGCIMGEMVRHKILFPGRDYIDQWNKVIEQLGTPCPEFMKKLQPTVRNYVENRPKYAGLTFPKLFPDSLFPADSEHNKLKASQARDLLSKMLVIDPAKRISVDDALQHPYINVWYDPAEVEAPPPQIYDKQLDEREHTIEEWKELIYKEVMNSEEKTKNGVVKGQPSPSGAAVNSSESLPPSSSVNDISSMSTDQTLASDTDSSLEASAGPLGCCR

[14] = target: Testis-specific serine/threonine-protein kinase 3 (Homo sapiens) (UniProt Q96PN8); test: Inhibition of recombinant full-length human TSSK3 at 1 uM using AMARAASAAALARRR as substrate measured after 40 mins in presence of [gamma33P]ATP by scintillation counting method relative to control
Testis-specific serine/threonine-protein kinase 3 (Homo sapiens), sequence (Q96PN8 whole entry): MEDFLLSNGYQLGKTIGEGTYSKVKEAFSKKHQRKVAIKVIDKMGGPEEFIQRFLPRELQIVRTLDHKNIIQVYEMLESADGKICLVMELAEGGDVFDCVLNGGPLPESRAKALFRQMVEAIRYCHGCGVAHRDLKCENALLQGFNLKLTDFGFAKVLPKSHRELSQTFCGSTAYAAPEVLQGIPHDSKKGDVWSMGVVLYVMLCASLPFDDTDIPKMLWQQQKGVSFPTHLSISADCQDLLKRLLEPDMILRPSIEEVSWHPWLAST

[15] = target: Protein kinase C zeta type (Homo sapiens) (UniProt Q05513); test: Inhibition of recombinant human PKCzeta (2 to end residues) at 1 uM using ERMRPRKRQGSVRRRV as substrate measured after 40 mins in presence of [gamma33P]ATP by scintillation counting method relative to control
Protein kinase C zeta type (Homo sapiens), sequence (Q05513 whole entry): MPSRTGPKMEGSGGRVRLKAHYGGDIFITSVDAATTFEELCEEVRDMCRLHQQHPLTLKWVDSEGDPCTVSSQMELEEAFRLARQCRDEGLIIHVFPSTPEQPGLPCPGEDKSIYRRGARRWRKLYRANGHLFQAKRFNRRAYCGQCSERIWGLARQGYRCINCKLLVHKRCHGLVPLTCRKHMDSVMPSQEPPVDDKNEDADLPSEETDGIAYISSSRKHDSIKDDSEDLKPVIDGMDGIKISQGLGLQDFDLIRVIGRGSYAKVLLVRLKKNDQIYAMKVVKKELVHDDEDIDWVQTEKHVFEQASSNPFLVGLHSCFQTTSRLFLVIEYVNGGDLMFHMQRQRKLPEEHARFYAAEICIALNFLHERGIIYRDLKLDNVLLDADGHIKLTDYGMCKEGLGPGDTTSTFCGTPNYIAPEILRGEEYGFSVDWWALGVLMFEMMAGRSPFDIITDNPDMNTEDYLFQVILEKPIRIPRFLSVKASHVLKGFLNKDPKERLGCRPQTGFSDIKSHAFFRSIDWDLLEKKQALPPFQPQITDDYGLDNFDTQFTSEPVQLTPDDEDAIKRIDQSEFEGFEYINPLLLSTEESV
How it was run: (§2)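 Single-point inhibition at 1 µM was measured in the Eurofins KinaseProfiler panel. Values are the mean of two independent experiments.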

[16] = target: Calcium/calmodulin-dependent protein kinase type 1G (Homo sapiens) (UniProt Q96NX5); test: Inhibition of full-length recombinant human CaMK1 gamma at 1 uM using KKLRRTLSFAEPG as substrate measured after 40 mins in presence of [gamma33P]ATP by scintillation counting method relative to control; how it was run: as §1
Calcium/calmodulin-dependent protein kinase type 1G (Homo sapiens), sequence (Q96NX5 whole entry, the tested form may be a part): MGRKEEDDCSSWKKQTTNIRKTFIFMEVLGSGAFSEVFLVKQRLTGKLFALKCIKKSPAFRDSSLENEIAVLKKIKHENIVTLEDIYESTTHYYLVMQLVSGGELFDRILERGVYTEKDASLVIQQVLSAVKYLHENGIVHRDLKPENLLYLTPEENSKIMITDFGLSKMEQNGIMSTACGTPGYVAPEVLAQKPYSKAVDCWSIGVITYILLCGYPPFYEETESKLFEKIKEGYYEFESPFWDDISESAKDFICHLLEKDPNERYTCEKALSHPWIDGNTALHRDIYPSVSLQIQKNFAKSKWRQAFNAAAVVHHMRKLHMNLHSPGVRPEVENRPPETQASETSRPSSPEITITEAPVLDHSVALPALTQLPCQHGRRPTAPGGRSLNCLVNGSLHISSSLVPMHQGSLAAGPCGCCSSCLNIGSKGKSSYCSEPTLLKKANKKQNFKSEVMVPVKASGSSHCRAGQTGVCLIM

[17] = target: Tau-tubulin kinase 1 (Homo sapiens) (UniProt Q5TCY1); test: Inhibition of recombinant human TTBK1 (1 to 479 residues) at 1 uM using casein as substrate measured after 40 mins in presence of [gamma33P]ATP by scintillation counting method relative to control
Tau-tubulin kinase 1 (Homo sapiens), sequence (Q5TCY1 whole entry, the tested form may be a part): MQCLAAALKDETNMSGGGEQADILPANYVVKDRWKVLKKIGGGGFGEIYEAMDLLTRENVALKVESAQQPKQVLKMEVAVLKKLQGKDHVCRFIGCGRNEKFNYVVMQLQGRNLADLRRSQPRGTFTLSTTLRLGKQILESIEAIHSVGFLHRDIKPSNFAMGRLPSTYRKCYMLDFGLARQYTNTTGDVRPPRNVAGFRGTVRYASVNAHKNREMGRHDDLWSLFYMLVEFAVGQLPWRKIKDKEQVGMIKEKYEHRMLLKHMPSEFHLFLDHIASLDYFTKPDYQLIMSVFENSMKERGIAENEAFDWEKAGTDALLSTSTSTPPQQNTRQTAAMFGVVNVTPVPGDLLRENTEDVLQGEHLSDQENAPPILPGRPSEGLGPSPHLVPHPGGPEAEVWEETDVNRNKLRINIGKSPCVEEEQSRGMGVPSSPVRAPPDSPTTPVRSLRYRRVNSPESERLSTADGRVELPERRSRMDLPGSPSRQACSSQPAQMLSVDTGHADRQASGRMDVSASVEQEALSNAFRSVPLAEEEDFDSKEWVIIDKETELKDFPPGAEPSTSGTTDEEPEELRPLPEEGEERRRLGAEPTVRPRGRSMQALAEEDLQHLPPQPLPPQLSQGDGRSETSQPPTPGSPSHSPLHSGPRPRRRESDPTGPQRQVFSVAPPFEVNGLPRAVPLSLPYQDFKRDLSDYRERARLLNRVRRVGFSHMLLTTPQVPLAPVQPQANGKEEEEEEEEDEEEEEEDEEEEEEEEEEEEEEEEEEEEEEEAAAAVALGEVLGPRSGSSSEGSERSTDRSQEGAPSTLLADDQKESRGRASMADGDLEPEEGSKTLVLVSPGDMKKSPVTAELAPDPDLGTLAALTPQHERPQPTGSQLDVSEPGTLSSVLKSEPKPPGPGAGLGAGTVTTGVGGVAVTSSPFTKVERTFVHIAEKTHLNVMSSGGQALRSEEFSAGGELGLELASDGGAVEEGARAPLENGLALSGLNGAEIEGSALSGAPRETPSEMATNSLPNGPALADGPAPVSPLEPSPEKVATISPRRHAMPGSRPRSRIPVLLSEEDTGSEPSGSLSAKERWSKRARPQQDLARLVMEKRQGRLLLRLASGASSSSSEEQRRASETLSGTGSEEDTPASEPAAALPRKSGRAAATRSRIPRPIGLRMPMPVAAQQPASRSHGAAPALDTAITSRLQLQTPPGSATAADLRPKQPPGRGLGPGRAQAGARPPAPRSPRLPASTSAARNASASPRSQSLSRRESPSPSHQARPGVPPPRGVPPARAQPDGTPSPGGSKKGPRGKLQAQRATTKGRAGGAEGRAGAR

[18] = tested on: NCI-H1299; test: Downregulation of NANOG in human H1299 cells at 0.25 to 1 uM by Western blot analysis; assay type: functional, cell-based
[19] = species: Homo sapiens; test: Inhibition of recombinant human ARAF Y301D/Y302D mutant (273 to end residues) at 1 uM using myelin basic protein as substrate measured after 40 mins in presence of [gamma33P]ATP by scintillation counting method relative to control
[20] = target: Mast/stem cell growth factor receptor Kit (Homo sapiens) (UniProt P10721); test: Inhibition of recombinant human cKit (544 to end residues) at 1 uM using Poly(Glu,Tyr) 4:1 as substrate measured after 40 mins in presence of [gamma33P]ATP by scintillation counting method relative to control; how it was run: as §2
[21] = target: Mitogen-activated protein kinase kinase kinase 10 (Homo sapiens) (UniProt Q02779); test: Inhibition of recombinant human MLK2 (1 to 449 residues) at 1 uM using myelin basic protein as substrate measured after 40 mins in presence of [gamma33P]ATP by scintillation counting method relative to control
[22] = target: Ribosomal protein S6 kinase alpha-1 (Homo sapiens) (UniProt Q15418); test: Inhibition of recombinant full-length human Rsk1 at 1 uM using KKKNRTLSVA as substrate measured after 40 mins in presence of [gamma33P]ATP by scintillation counting method relative to control

CN(C)C(=O)c1cc2cnc(Nc3ccc(NC(=O)CCCCCCCN=C=S)cc3)nc2n1C1CCCC1
Activity [1]: Active
inhibition [2]: 56%
inhibition [3]: 0%
Activity [4]: 34.4%
inhibition [5]: 22%
inhibition [6]: 53%
inhibition [7]: 51%
inhibition [8]: 26%
inhibition [9]: -4%
inhibition at 0.5 µM [10]: 62%
inhibition [11]: 9%
inhibition [12]: Active
inhibition [13]: 85%
inhibition [14]: 4%
inhibition [15]: 1%
inhibition [16]: 21%
inhibition [17]: -7%
Activity [18]: Active
inhibition [19]: -1%
inhibition [20]: 26%
inhibition [21]: 65%
inhibition [22]: 21%

Source: ChEMBL document CHEMBL4376814, “Novel cyclin-dependent kinase 9 (CDK9) inhibitor with suppression of cancer stemness activity against non-small-cell lung cancer” (Eur J Med Chem, 2019)
